Data: ChEMBL document CHEMBL1145786, “Synthesis and structure-activity relationship of alpha-sulfonylhydroxamic acids as novel, orally active matrix metalloproteinase inhibitors for the treatment of osteoarthritis” (J Med Chem, 2003)

Columns and labels:
Interstitial collagenase [1] = target: T1, Interstitial collagenase (Homo sapiens, UniProt P03956); assay: In vitro inhibition of matrix metalloprotease-1
T1 sequence (P03956 whole entry): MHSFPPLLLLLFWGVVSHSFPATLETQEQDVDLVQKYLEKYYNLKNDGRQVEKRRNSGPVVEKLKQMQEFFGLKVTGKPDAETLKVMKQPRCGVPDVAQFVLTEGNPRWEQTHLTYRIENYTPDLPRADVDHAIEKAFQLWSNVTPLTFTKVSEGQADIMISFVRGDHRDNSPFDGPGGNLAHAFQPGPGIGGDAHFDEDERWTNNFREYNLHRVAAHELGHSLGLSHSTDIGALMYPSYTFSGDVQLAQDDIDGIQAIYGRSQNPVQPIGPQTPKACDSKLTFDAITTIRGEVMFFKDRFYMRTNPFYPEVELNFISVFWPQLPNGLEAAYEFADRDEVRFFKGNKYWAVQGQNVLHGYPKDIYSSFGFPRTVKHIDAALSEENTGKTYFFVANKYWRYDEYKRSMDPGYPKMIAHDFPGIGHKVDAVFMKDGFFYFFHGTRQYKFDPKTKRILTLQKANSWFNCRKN

Mus musculus [2] = assay: Compound was tested in vivo for inhibition using dialysis implant, values expressed relative to activity of CGS-27023 at dose 25 mg/kg(po)(68 +/-3); assay type: functional
How it was run: (§1)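 Groups of mice dosed orally at 25 mg/kg with drug or vehicle carrying an implanted enzyme-containing dialysis bag. After 1 h of exposure, bag retrieved, and enzyme activity inside measured spectrophotometrically against bags from vehicle-treated mice. Percent inhibition expressed relative to CGS-27023 (set as 1) run as standard.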

[3] = target: T2, Matrix metalloproteinase-9 (Homo sapiens, UniProt P14780); assay: In vitro inhibition of matrix metalloprotease-9
How it was run: (§2)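 Each inhibitor concentration tested in triplicate. IC50 derived from a four-parameter logistic fit of the data within a single experiment, and the reported value is the mean of the triplicate values.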

[4] = target: T3, Disintegrin and metalloproteinase domain-containing protein 17 (Homo sapiens, UniProt P78536); assay: In vitro inhibition against tumor necrosis factor alpha converting enzyme at 10 uM concentration
How it was run: (§3)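 Single-point enzyme inhibition at 10 µM inhibitor, reported as percent inhibition. Full dose-response curves were run only where inhibition reached at least 60% at 10 µM.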

[5] = target: T2, Matrix metalloproteinase-9; assay: Inhibition of Matrix metalloprotease-9 at 10 uM; how it was run: as §3
Mus musculus [6] = assay: Compound was tested in vivo for inhibition using dialysis implant data, value expressed relative to activity of CGS-27023 at dose 25 mg/kg(po) (73 +/-4); assay type: functional; how it was run: as §1
Mus musculus [7] = assay: Compound was tested in vivo for inhibition using dialysis implant data, value expressed relative to activity of CGS-27023 at dose 25 mg/kg(po)(67 +/-3); assay type: functional; how it was run: as §1
Mus musculus [8] = assay: Compound was tested in vivo for inhibition using dialysis implant, value expressed relative to activity of CGS-27023 at dose 25 mg/kg(po) (77+/-3); assay type: functional; how it was run: as §1
Rattus norvegicus = assay: Compound was tested in vivo for inhibition in rat sponge-wrapped cartilage model, value expressed relative to activity of CGS-27023 at dose 25 mg/kg (p.o.) in (52+/-4); assay type: functional; settings: route oral
How it was run: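 Oral dosing at 25 mg/kg once daily for 3 weeks, with CGS-27023 as comparator. Read-out was percent inhibition of degradation of bovine cartilage in the sponge-wrapped implant.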

Collagenase 3 [9] = target: T4, Collagenase 3 (Homo sapiens, UniProt P45452); assay: In vitro inhibition of matrix metalloprotease-13
Mus musculus [10] = assay: Compound was tested in vivo for inhibition using dialysis implant, values expressed relative to activity of CGS-27023 at dose 25 mg/kg(po)(60 +/-4); assay type: functional; how it was run: as §1
Mus musculus [11] = assay: Compound was tested in vivo for inhibition using dialysis implant, value expressed relative to activity of CGS-27023 at dose 25 mg/kg(po) (66 +/- 4); assay type: functional; how it was run: as §1
[12] = target: T3, Disintegrin and metalloproteinase domain-containing protein 17; assay: Inhibition of Tumor necrosis factor alpha converting enzyme
[13] = target: T5, Interstitial collagenase (Homo sapiens) (UniProt P03956); assay: Inhibition of Matrix metalloprotease-1 at 10 uM; how it was run: as §3
T5 sequence (whole entry): T1 sequence (P03956 whole entry)

Mus musculus [14] = assay: Compound was tested in vivo for inhibition using dialysis implant, value expressed relative to activity of CGS-27023 at dose 25 mg/kg (p.o.) (66+/-4); assay type: functional; settings: route oral; how it was run: as §1
[15] = target: T3, Disintegrin and metalloproteinase domain-containing protein 17; assay: Inhibition of Tumor necrosis factor alpha converting enzyme at 10 uM
Mus musculus [16] = assay: Compound was tested in vivo for inhibition using dialysis implant, value expressed relative to activity of CGS-27023 at dose 25 mg/kg(po)(53 +/-4); assay type: functional; how it was run: as §1
Interstitial collagenase [17] = target: T1, Interstitial collagenase; assay: Inhibition of Matrix metalloprotease-1; how it was run: as §2
Mus musculus [18] = assay: Compound was tested in vivo for inhibition using dialysis implant, value expressed relative to activity of CGS-27023 at dose 25 mg/kg(po)(53 +/- 4); assay type: functional; how it was run: as §1
Collagenase 3 [19] = target: T4, Collagenase 3; assay: Inhibition of Matrix metalloprotease-13
[20] = target: T2, Matrix metalloproteinase-9; assay: Inhibition of Matrix metalloprotease-9; how it was run: as §2

T2 sequence (P14780 whole entry): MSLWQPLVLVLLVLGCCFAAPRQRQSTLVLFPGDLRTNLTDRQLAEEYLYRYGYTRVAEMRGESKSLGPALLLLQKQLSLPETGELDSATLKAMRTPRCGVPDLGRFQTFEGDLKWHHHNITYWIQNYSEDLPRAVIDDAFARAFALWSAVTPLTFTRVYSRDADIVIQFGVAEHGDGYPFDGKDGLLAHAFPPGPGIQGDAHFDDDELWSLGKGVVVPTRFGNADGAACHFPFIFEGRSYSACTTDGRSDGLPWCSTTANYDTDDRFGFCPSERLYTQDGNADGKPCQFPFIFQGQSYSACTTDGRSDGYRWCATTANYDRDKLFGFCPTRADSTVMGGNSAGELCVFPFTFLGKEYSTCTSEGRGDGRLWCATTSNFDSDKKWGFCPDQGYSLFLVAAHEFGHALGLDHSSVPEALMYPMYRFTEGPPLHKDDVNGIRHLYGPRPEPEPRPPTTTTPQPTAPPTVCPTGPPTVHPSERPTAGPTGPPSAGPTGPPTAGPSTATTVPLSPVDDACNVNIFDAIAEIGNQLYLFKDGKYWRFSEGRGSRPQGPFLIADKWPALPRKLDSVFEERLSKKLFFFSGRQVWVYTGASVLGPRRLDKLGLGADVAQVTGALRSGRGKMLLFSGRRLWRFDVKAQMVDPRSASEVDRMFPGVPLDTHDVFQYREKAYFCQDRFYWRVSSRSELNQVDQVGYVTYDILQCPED
T3 sequence (P78536 whole entry, the tested form may be a part): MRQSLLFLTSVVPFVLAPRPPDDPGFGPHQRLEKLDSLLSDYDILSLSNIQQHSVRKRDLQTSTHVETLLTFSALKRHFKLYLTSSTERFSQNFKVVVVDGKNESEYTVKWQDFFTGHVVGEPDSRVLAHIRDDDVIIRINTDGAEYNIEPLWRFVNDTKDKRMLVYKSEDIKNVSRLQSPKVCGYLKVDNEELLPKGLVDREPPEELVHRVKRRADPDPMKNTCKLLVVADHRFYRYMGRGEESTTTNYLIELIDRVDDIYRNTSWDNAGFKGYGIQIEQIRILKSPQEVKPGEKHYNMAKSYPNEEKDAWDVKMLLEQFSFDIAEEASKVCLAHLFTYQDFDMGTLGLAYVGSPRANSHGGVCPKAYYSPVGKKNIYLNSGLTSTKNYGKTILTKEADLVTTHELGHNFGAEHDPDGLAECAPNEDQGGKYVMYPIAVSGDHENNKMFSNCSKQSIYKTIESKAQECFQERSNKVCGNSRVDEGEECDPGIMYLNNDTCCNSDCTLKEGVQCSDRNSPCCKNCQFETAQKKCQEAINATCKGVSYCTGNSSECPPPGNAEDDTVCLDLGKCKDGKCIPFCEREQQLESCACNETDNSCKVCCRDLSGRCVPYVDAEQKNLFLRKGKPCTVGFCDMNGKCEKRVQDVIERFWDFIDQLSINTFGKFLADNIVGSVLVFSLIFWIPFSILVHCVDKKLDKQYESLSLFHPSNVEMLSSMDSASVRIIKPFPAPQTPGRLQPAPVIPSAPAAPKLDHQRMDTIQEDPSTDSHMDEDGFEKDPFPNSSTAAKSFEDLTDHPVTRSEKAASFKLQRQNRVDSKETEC

SMILES: COc1ccc(S(=O)(=O)[C@](C)(Cc2ccc(OCCN3CCCCC3)cc2)C(=O)NO)cc1 (stereo in doubt; form 2)
- IC50 (Interstitial collagenase [1]): 154 nM
- inhibition in vivo at 25 mg/kg (Mus musculus [2]): 69%
- IC50 [3]: 5 nM

SMILES: COc1ccc(S(=O)(=O)C(C(=O)NO)C(C)C)cc1 (centres undefined)
- inhibition [4]: 52%
- inhibition [5]: 27%

SMILES: COc1ccc(S(=O)(=O)C(Cc2cccnc2)(CC(C)C)C(=O)NO)cc1 (centres undefined)
- IC50 (Interstitial collagenase [1]): 1000 nM
- inhibition [4]: 42%

SMILES: COc1ccc(S(=O)(=O)C(C)(Cc2ccc(OCCCN3CCN(c4cccc(Cl)c4)CC3)cc2)C(=O)NO)cc1 (centres undefined)
- inhibition [4]: 40%
- inhibition in vivo at 25 mg/kg (Mus musculus [6]): 72%
- IC50 [3]: 7 nM

SMILES: COc1ccc(S(=O)(=O)C(C)(Cc2ccc(OCCN3CCOCC3)cc2)C(=O)NO)cc1 (centres undefined)
- IC50 (Interstitial collagenase [1]): 413 nM
- inhibition [4]: 47%
- inhibition in vivo at 25 mg/kg (Mus musculus [7]): 48%
- IC50 [3]: 21 nM

SMILES: COc1ccc(S(=O)(=O)C(C)(Cc2ccc(OCCN3CCCCC3)cc2)C(=O)NO)cc1 (centres undefined)
- inhibition [4]: 41%
- inhibition in vivo at 25 mg/kg (Mus musculus [8]): 78%
- inhibition in vivo at 25 mg/kg (Rattus norvegicus): 69%

SMILES: CCN(CC)COc1ccc(CC(C)(C(=O)NO)S(=O)(=O)c2ccc(-c3ccco3)cc2)cc1 (centres undefined)
- IC50 (Interstitial collagenase [1]): 14 nM
- inhibition [4]: 45%
- IC50 [3]: 4 nM
- IC50 (Collagenase 3 [9]): 2 nM

SMILES: COc1ccc(S(=O)(=O)[C@](C)(Cc2ccc(OCCN3CCCCC3)cc2)C(=O)NO)cc1 (stereo in doubt; form 1)
- IC50 (Interstitial collagenase [1]): 2530 nM
- IC50 [3]: 112 nM
- inhibition in vivo at 25 mg/kg (Mus musculus [10]): 15%

SMILES: COc1ccc(S(=O)(=O)C(C)(Cc2ccccc2)C(=O)NO)cc1 (centres undefined)
- inhibition [4]: 15%

SMILES: COc1ccc(S(=O)(=O)C(CCC(C)C)(Cc2cccnc2)C(=O)NO)cc1 (centres undefined)
- inhibition [4]: 41%

SMILES: COc1ccc(S(=O)(=O)C(C)(Cc2ccc(OCCN3CCCCCC3)cc2)C(=O)NO)cc1 (centres undefined)
- inhibition [4]: 29%
- inhibition in vivo at 25 mg/kg (Rattus norvegicus): 67%
- inhibition in vivo at 25 mg/kg (Mus musculus [11]): 65%

SMILES: CC(C)=CCC(CC=C(C)C)(C(=O)NO)S(=O)(=O)c1ccc(C)cc1
- inhibition [4]: 36%
- IC50 (Collagenase 3 [9]): 6 nM

SMILES: CCCCCCCCS(=O)(=O)C(C)(Cc1ccc(OCCN2CCCCC2)cc1)C(=O)NO (centres undefined)
- IC50 (Interstitial collagenase [1]): 10 nM
- inhibition [4]: 65%
- IC50 [3]: 23 nM
- IC50 (Collagenase 3 [9]): 55 nM

SMILES: CCCCCCCC[C@@](Cc1cccnc1)(C(=O)NO)S(=O)(=O)c1ccc(OC)cc1
- IC50 [12]: 669 nM

SMILES: COc1ccc(S(=O)(=O)C(C)(Cc2ccc3ccccc3c2)C(=O)NO)cc1 (centres undefined)
- IC50 [3]: 8 nM

SMILES: CCCCC(C(=O)NO)S(=O)(=O)c1ccc(OC)cc1 (centres undefined)
- inhibition [4]: 54%
- inhibition [13]: 8%

SMILES: CCN(CC)CCOc1ccc(CC(C)(C(=O)NO)S(=O)(=O)c2ccc(OC)cc2)cc1 (centres undefined)
- inhibition in vivo at 25 mg/kg (Mus musculus [14]): 68%
- inhibition [4]: 39%
- IC50 [3]: 13 nM
- IC50 (Collagenase 3 [9]): 15 nM

SMILES: COc1ccc(S(=O)(=O)C(C)(Cc2ccc(-c3ccccc3)cc2)C(=O)NO)cc1 (centres undefined)
- inhibition [4]: 17%

SMILES: COc1ccc(S(=O)(=O)C(C)(Cc2ccc(OCCN(C(C)C)C(C)C)cc2)C(=O)NO)cc1 (centres undefined)
- inhibition [15]: 31%

SMILES: CCCC(CCC)(C(=O)NO)S(=O)(=O)c1ccc(OC)cc1
- inhibition [4]: 24%
- inhibition [13]: 30%

SMILES: CCCCCCCCS(=O)(=O)C(C)(Cc1ccccc1)C(=O)NO (centres undefined)
- inhibition [4]: 1%

SMILES: CC(Cc1ccc(OCCN2CCCCC2)cc1)(C(=O)NO)S(=O)(=O)c1cccs1 (centres undefined)
- IC50 (Interstitial collagenase [1]): 99 nM
- inhibition [4]: 51%
- IC50 [3]: 79 nM
- IC50 (Collagenase 3 [9]): 85 nM

SMILES: COc1ccc(S(=O)(=O)C(C)(C/C=C/c2ccccc2)C(=O)NO)cc1 (centres undefined)
- IC50 (Interstitial collagenase [1]): 299 nM
- inhibition [4]: 65%
- IC50 [3]: 16 nM
- IC50 (Collagenase 3 [9]): 12 nM

SMILES: CCCCCCCCCCCCC(C(=O)NO)S(=O)(=O)c1ccc(OC)cc1 (centres undefined)
- inhibition [13]: 18%

SMILES: CC(Cc1ccccc1)(C(=O)NO)S(=O)(=O)c1cccs1 (centres undefined)
- IC50 (Interstitial collagenase [1]): 49 nM
- inhibition [4]: 20%
- IC50 [3]: 49 nM
- IC50 (Collagenase 3 [9]): 37 nM

SMILES: COc1ccc(S(=O)(=O)C(Cc2ccccc2)C(=O)NO)cc1 (centres undefined)
- IC50 (Collagenase 3 [9]): 100 nM

SMILES: C#CCC(CC#C)(C(=O)NO)S(=O)(=O)c1ccc(OC)cc1
- inhibition [4]: 20%

SMILES: CCCCOc1ccc(S(=O)(=O)C(C)(Cc2ccc(OCCN3CCCCC3)cc2)C(=O)NO)cc1 (centres undefined)
- inhibition [4]: 30%
- inhibition in vivo at 25 mg/kg (Mus musculus [16]): 64%
- IC50 [3]: 3 nM

SMILES: C#CCC(Cc1cccnc1)(C(=O)NO)S(=O)(=O)c1ccc(OC)cc1 (centres undefined)
- inhibition [4]: 23%
- IC50 (Collagenase 3 [9]): 32 nM

SMILES: COc1ccc(CS(=O)(=O)C(C)(Cc2ccccc2)C(=O)NO)cc1 (centres undefined)
- IC50 (Interstitial collagenase [1]): 10 nM
- inhibition [4]: 3%

SMILES: C=CCC(CC=C)(C(=O)NO)S(=O)(=O)c1ccc(OC)cc1
- inhibition [4]: 7%

SMILES: CCOc1ccc(S(=O)(=O)C(C)(Cc2ccc(OCCN(CC)CC)cc2)C(=O)NO)cc1 (centres undefined)
- IC50 (Interstitial collagenase [17]): 627 nM
- inhibition in vivo at 25 mg/kg (Mus musculus [18]): 74%
- IC50 (Collagenase 3 [19]): 16 nM
- IC50 [20]: 11 nM

SMILES: COc1ccc(S(=O)(=O)C(CC=C(C)C)(CC=C(C)C)C(=O)NO)cc1
- IC50 [3]: 0.5 nM

SMILES: COc1ccc(S(=O)(=O)C(C)(Cc2cccnc2)C(=O)NO)cc1 (centres undefined)
- inhibition [4]: 17%

SMILES: CCCC[C@@](Cc1cccnc1)(C(=O)NO)S(=O)(=O)c1ccc(OC)cc1
- IC50 [12]: 764 nM
- inhibition [5]: 88%
